This passage reports IC50 results from BindingDB's records for doi:10.1021/jm00089a022 (Warner-Lambert, 1992).

In general, IC50 refers to the point on the concentration scale where inhibition reaches its midpoint.

In one test the target is T1, 3-hydroxy-3-methylglutaryl-coenzyme A reductase (Homo sapiens, UniProt P04035).
T1 sequence (P04035 whole entry): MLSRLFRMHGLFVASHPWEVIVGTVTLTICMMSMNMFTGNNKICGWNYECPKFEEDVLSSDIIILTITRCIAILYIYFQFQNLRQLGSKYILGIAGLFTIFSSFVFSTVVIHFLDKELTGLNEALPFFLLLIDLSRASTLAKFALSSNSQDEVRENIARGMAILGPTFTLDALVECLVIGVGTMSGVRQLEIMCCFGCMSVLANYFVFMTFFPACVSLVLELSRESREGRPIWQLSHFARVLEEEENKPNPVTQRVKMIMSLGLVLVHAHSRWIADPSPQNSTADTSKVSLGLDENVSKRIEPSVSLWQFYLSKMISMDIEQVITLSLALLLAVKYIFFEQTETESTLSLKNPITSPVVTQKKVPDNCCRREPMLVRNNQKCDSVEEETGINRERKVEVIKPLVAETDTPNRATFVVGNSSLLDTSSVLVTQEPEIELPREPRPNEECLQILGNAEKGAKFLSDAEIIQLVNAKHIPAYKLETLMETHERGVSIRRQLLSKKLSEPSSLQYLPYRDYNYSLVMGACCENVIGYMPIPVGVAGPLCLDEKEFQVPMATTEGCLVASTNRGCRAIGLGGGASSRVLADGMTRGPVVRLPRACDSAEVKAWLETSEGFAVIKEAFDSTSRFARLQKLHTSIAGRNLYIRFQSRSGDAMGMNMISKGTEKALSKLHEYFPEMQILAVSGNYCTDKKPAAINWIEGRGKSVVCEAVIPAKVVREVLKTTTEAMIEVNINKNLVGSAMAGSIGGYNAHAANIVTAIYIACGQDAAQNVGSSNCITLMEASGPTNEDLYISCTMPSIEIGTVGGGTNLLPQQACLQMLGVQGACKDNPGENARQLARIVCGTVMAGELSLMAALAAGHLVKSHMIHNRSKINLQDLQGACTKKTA
Description: ChEBML_80349. The text has this: (§1) Tested in vitro for the inhibition of HMG-CoA reductase from partially purified microsomal preparations.
Regarding `CC(C)c1nn(-c2ccccc2)c(-c2ccc(F)cc2)c1CCC(O)C[C@@H](O)CC(=O)O` (some centres undefined), it took 40 nM to reach half-maximal inhibition (IC50).
Same read-out and setting: with `CC(C)c1nn(-c2nc3ccccc3s2)c(-c2ccc(F)cc2)c1/C=C/[C@@H](O)C[C@@H](O)CC(=O)O` the figure was 59 nM; with `CC(C)c1nn(-c2ccccn2)c(-c2ccc(F)cc2)c1CCC(O)C[C@@H](O)CC(=O)O` (some centres undefined), 110 nM; with `O=C(O)C[C@H](O)C[C@H](O)/C=C/c1c(C(F)(F)F)nn(-c2ccccn2)c1-c1ccc(F)cc1`, 17 nM.
Same read-out and setting: the value for `CC(C)c1nn(-c2ccc3ccccc3n2)c(-c2ccc(F)cc2)c1/C=C/[C@@H](O)C[C@@H](O)CC(=O)O` was 62 nM; that for `CC(C)c1nn(-c2ccccc2)c(-c2ccc(F)cc2)c1/C=C/[C@@H](O)C[C@@H](O)CC(=O)O` was 7 nM.
In turn, `CC[C@H](C)C(=O)O[C@H]1C[C@@H](C)C=C2C=C[C@H](C)[C@H](CCC(O)C[C@@H](O)CC(=O)O)[C@H]21` (some centres undefined) registered an IC50 of 20 nM.
Same read-out and setting: the value for `CC(C)c1nn(-c2cnccn2)c(-c2ccc(F)cc2)c1/C=C/[C@@H](O)C[C@@H](O)CC(=O)O` was 7 nM.

The next test deals with T1, 3-hydroxy-3-methylglutaryl-coenzyme A reductase. The description is as §1. Summed up: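 Lactones saponified to the 3,5-dihydroxy acids before assay. Inhibition of partially purified microsomal HMG-CoA reductase. Each inhibitor concentration assayed in triplicate.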
As for `CC(C)c1nn(-c2ccccn2)c(-c2ccc(F)cc2)c1/C=C/[C@@H](O)C[C@@H](O)CC(=O)O`, the IC50 turned out to be 24 nM. This lies in the double-digit nanomolar range.
